Measured values: PMC8177775 (Cancer Science, 2021)
Entries after “also recorded” stand apart in the source; their conditions may differ. Like-named read-outs stand apart in the source and are kept apart here.

What was measured:
[1] = Plasma pharmacokinetics of milademetan; assay type: in vivo, human; conditions: for AUC: AUCtau
[2] = system: macrophage inhibitory cytokine‐1 (MIC‐1) levels in serum; test: Serum MIC-1; assay type: in vivo, human
Summary of the method: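 Serum was drawn on cycle 1 day 1 before dosing and 6 h post dose, and on days 2, 8, 15 and 21, during oral QD dosing on days 1–21 at 60, 90 or 120 mg. MIC-1 (GDF-15) was quantified by quantitative sandwich ELISA for human GDF-15. Change from baseline was summarized by cohort using descriptive statistics.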

[3] = system: human osteosarcoma xenografts; conditions: human osteosarcoma xenografts in nude mice; cited from earlier work
[4] = system: advanced solid tumors or lymphomas; conditions: cited from earlier work
[5] = Day 21 of cycle 1, Cohort 2 (90 mg/d) (n = 9), oral QD, mean (SD)
[6] = human, plasma, po, 60 mg/d, Day 1 of cycle 1, Cohort 1 (60 mg/d) (n = 3), oral QD, mean (SD)
[7] = human, plasma, po, 60 mg/d, Day 21 of cycle 1, Cohort 1 (60 mg/d) (n = 2), oral QD, mean (SD)
[8] = human, plasma, po, 90 mg/d, Day 1 of cycle 1, Cohort 2 (90 mg/d) (n = 11), oral QD, mean (SD)

CC1(C)CCC2(CC1)N[C@@H](C(=O)N[C@@H]1CC[C@@H](C(N)=O)OC1)[C@H](c1ccnc(Cl)c1F)[C@]21C(=O)Nc2cc(Cl)ccc21 [milademetan, Milademetan]
Plasma concentration versus dose ([1]; 60 to 120 mg QD): increased in a dose‐dependent manner; also recorded: dose‐dependent increase | Ctrough ([1]; Day 21 of cycle 1, Cohort 1 (60 mg/d) (n = 2), oral QD, mean (SD)): 192 (29.7) ng/mL | Accumulation rate [1, 5]: 1.65 (0.440) | Ctrough [1, 5]: 389 (234) ng/mL | Ctrough ([1]; Day 21 of cycle 1, Cohort 3 (120 mg/d) (n = 1), oral QD, SD not calculated): 552 (NC) ng/mL | PK linearity ([1]; dose range of 60 to 120 mg/day): linear PK | half-life ([1]; human, plasma, oral, Mean t1/2, day 1, across 60- to 120-mg cohorts): 15.1 to 17.9 h | half-life ([1]; human, plasma, oral, Mean t1/2, day 21, across 60- to 120-mg cohorts): 18.1 to 26.1 h | Tmax ([1]; human, plasma, oral, Median Tmax, all cohorts): ~3 h | AUC(0-inf) ([1]; human, plasma, po, 60 mg/d): 6320 ng·h/mL | AUC [1, 6]: 4250 ng·h/mL | AUC [1, 7]: 7390 ng·h/mL | Cmax [1, 6]: 429 ng/mL | Cmax [1, 7]: 625 ng/mL | Tmax ([1]; human, plasma, po, 60 mg/d, Tmax, Day 1 of cycle 1, Cohort 1 (60 mg/d) (n = 3), oral QD, median (minimum, maximum)): 3 h | Tmax ([1]; human, plasma, po, 60 mg/d, Tmax, Day 21 of cycle 1, Cohort 1 (60 mg/d) (n = 2), oral QD, median (minimum, maximum)): 2.48 h | half-life ([1]; human, plasma, po, 60 mg/d, t1/2, Day 1 of cycle 1, Cohort 1 (60 mg/d) (n = 3), oral QD, mean (SD)): 15.1 h | half-life ([1]; human, plasma, po, 60 mg/d, t1/2, Day 21 of cycle 1, Cohort 1 (60 mg/d) (n = 2), oral QD, mean (SD)): 18.1 h | AUC [1, 8]: 8380 ng·h/mL | Cmax [1, 8]: 692 ng/mL | Cmax ([1]; human, plasma, po, 90 mg/d, Day 21 of cycle 1, Cohort 2 (90 mg/d) (n = 9), oral QD, mean (SD)): 995 ng/mL | Tmax ([1]; human, plasma, po, 90 mg/d, Tmax, Day 1 of cycle 1, Cohort 2 (90 mg/d) (n = 11), oral QD, median (minimum, maximum)): 3 h | Tmax ([1]; human, plasma, po, 90 mg/d, Tmax, Day 21 of cycle 1, Cohort 2 (90 mg/d) (n = 9), oral QD, median (minimum, maximum)): 3.02 h | half-life ([1]; human, plasma, po, 90 mg/d, t1/2, Day 1 of cycle 1, Cohort 2 (90 mg/d) (n = 11), oral QD, mean (SD)): 15.4 h | half-life ([1]; human, plasma, po, 90 mg/d, t1/2, Day 21 of cycle 1, Cohort 2 (90 mg/d) (n = 9), oral QD, mean (SD)): 20.9 h | Cmax ([1]; human, plasma, po, 120 mg/d, Day 1 of cycle 1, Cohort 3 (120 mg/d) (n = 4), oral QD, mean (SD)): 1140 ng/mL | Tmax ([1]; human, plasma, po, 120 mg/d, Tmax, Day 1 of cycle 1, Cohort 3 (120 mg/d) (n = 4), oral QD, median (minimum, maximum)): 3.01 h | Tmax ([1]; human, plasma, po, 120 mg/d, Tmax, Day 21 of cycle 1, Cohort 3 (120 mg/d) (n = 1), oral QD, median (minimum, maximum)): 2.95 h | half-life ([1]; human, plasma, po, 120 mg/d, t1/2, Day 1 of cycle 1, Cohort 3 (120 mg/d) (n = 4), oral QD, mean (SD)): 17.9 h | AUC(0-t) ([1]; human, plasma, po, 120 mg/day): 25600 ng·h/mL | Increase of MIC-1 levels from baseline to day 21, mean (SD) ([2]; 60-mg cohort): 2175.7 (1677.40) pg/mL | Increase of MIC-1 levels from baseline to day 21, mean (SD) ([2]; 90-mg cohort): 9514.5 (6812.78) pg/mL | Increase of MIC-1 levels from baseline to day 21, mean (SD) ([2]; 120-mg cohort): 7930.5 (7636.72) pg/mL | Mean MIC-1 levels after administration ([2]; all cohorts): increased from baseline in all cohorts | Tumor growth of xenografts [3]: suppresses tumor growth | MTD in US phase I study ([4]; once-daily 21/28-day schedule): 120 mg | MTD in US phase I study ([4]; once-daily 28/28-day schedule): 90 mg
